ChEMBL document CHEMBL4190191, “Cyclic Diarylheptanoids from Corylus avellana Green Leafy Covers: Determination of Their Absolute Configurations and Evaluation of Their Antioxidant and Antimicrobial Activities” (J Nat Prod, 2017)
The source made the active and inactive calls. No cut-off for these calls is given here.

Assays:
[1] = system: Pseudomonas aeruginosa; assay: Antimicrobial activity against Pseudomonas aeruginosa DSM 50071 assessed as growth inhibition at 40 ug per disc after 24 to 48 hrs (reference value: 0 millimeter); format: functional; conditions: read-out: DIZ
[2] = system: Staphylococcus aureus; assay: Antimicrobial activity against Staphylococcus aureus DSM 25923 assessed as growth inhibition at 40 ug per disc after 24 to 48 hrs (reference value: 0 millimeter); format: functional; conditions: read-out: DIZ
[3] = system: A549; assay: Cytotoxicity against human A549 cells at 10 to 100 uM by MTT assay; format: cell-based; conditions: a549, 100 µM
How it was run: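 A549 human lung adenocarcinoma cells were kept in DMEM with 10% FBS, 1% penicillin/streptomycin and 2 mM L-glutamine, at 37 °C under 5% CO2. Viability was measured by MTT assay after exposure to 10–100 μM.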

[4] = system: Bacillus cereus; assay: Antimicrobial activity against Bacillus cereus DSM 4384 assessed as growth inhibition at 40 ug per disc after 24 to 48 hrs (reference value: 0 millimeter); format: functional; conditions: read-out: DIZ
[5] = system: Plasma; assay: Antioxidant activity in human plasma assessed as inhibition of H2O2-induced lipid peroxidation at 10 uM after 30 mins by TBARS assay relative to control; format: functional, cell-free
How it was run: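 Fresh plasma from medication-free donors was incubated for 30 min at 37 °C with compound (0.1–100 μM) plus 2 mM H2O2. Lipid peroxidation was quantified as TBARS. Data are from 5–9 independent experiments, as mean ± SD.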

[6] = system: Escherichia coli; assay: Antimicrobial activity against Escherichia coli DSM 8579 assessed as growth inhibition at 40 ug per disc after 24 to 48 hrs (reference value: 0 millimeter); format: functional; conditions: read-out: DIZ
[7] = system: Bacillus cereus; assay: Antimicrobial activity against Bacillus cereus DSM 4313 assessed as growth inhibition at 40 ug per disc after 24 to 48 hrs (reference value: 0 millimeter); format: functional; conditions: read-out: DIZ
[8] = system: Plasma; assay: Antioxidant activity in human plasma assessed as inhibition of H2O2/Fe2+-induced lipid peroxidation at 10 uM after 30 mins by TBARS assay relative to control; format: functional, cell-free
How it was run: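 Human donor plasma was incubated for 30 min at 37 °C with compound at 10 μM plus 4.7 mM H2O2, 3.8 mM […] and 2.5 mM EDTA. Peroxidation was read as TBARS concentration.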

[9] = Cytotoxicity against human DeFew cells at 10 to 100 uM by MTT assay; format: cell-based
How it was run: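 DeFew human B-lymphoma cells were maintained in RPMI 1640 with 10% FBS, 1% penicillin/streptomycin and 2 mM L-glutamine, in humidified 5% CO2 at 37 °C. Cells were exposed to 10–100 μM, and viability was read by MTT.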

[10] = system: Bacillus cereus; assay: Antimicrobial activity against Bacillus cereus DSM 4384 assessed as growth inhibition at 10 ug per disc after 24 to 48 hrs (reference value: 0 millimeter); format: functional; conditions: read-out: DIZ
[11] = system: Bacillus cereus; assay: Antimicrobial activity against Bacillus cereus DSM 4384 assessed per disc after 24 hrs by resazurin dye-based microtiter-plate assay; format: functional
How it was run: (§1)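 Resazurin microtiter-plate broth dilution. Samples in DMSO were twofold serially diluted in Mueller-Hinton broth with isosensitized broth and resazurin indicator. Bacteria were added to about 5 × 10^5 cfu/mL. Ciprofloxacin served as positive control and DMSO as negative control. Plates were run in triplicate at 37 °C for 24 h. MIC is the lowest concentration […].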

[12] = system: Escherichia coli; assay: Antimicrobial activity against Escherichia coli DSM 8579 assessed as growth inhibition at 10 ug per disc after 24 to 48 hrs (reference value: 0 millimeter); format: functional; conditions: read-out: DIZ
[13] = system: Escherichia coli; assay: Antimicrobial activity against Escherichia coli DSM 8579 assessed per disc after 24 hrs by resazurin dye-based microtiter-plate assay; format: functional; how it was run: as §1
[14] = system: Escherichia coli; assay: Antimicrobial activity against Escherichia coli DSM 8579 assessed as growth inhibition at 20 ug per disc after 24 to 48 hrs (reference value: 0 millimeter); format: functional; conditions: read-out: DIZ
[15] = system: Pseudomonas aeruginosa; assay: Antimicrobial activity against Pseudomonas aeruginosa DSM 50071 assessed as growth inhibition at 10 ug per disc after 24 to 48 hrs (reference value: 0 millimeter); format: functional; conditions: read-out: DIZ
[16] = system: Bacillus cereus; assay: Antimicrobial activity against Bacillus cereus DSM 4313 assessed as growth inhibition at 20 ug per disc after 24 to 48 hrs (reference value: 0 millimeter); format: functional; conditions: read-out: DIZ
[17] = system: Staphylococcus aureus; assay: Antimicrobial activity against Staphylococcus aureus DSM 25923 assessed as growth inhibition at 10 ug per disc after 24 to 48 hrs (reference value: 0 millimeter); format: functional; conditions: read-out: DIZ
[18] = system: Bacillus cereus; assay: Antimicrobial activity against Bacillus cereus DSM 4313 assessed per disc after 24 hrs by resazurin dye-based microtiter-plate assay; format: functional; how it was run: as §1
[19] = system: Pseudomonas aeruginosa; assay: Antimicrobial activity against Pseudomonas aeruginosa DSM 50071 assessed as growth inhibition at 20 ug per disc after 24 to 48 hrs (reference value: 0 millimeter); format: functional; conditions: read-out: DIZ
[20] = system: Staphylococcus aureus; assay: Antimicrobial activity against Staphylococcus aureus DSM 25923 assessed per disc after 24 hrs by resazurin dye-based microtiter-plate assay; format: functional; how it was run: as §1
[21] = system: Pseudomonas aeruginosa; assay: Antimicrobial activity against Pseudomonas aeruginosa DSM 50071 assessed per disc after 24 hrs by resazurin dye-based microtiter-plate assay; format: functional; how it was run: as §1
[22] = system: Bacillus cereus; assay: Antimicrobial activity against Bacillus cereus DSM 4384 assessed as growth inhibition at 20 ug per disc after 24 to 48 hrs (reference value: 0 millimeter); format: functional; conditions: read-out: DIZ
[23] = system: Staphylococcus aureus; assay: Antimicrobial activity against Staphylococcus aureus DSM 25923 assessed as growth inhibition at 20 ug per disc after 24 to 48 hrs (reference value: 0 millimeter); format: functional; conditions: read-out: DIZ
[24] = system: Bacillus cereus; assay: Antimicrobial activity against Bacillus cereus DSM 4313 assessed as growth inhibition at 10 ug per disc after 24 to 48 hrs (reference value: 0 millimeter); format: functional; conditions: read-out: DIZ

SMILES	zone of inhibition at 40 µg/disc [1] [mm]	zone of inhibition at 40 µg/disc [2] [mm]	Activity [3]	zone of inhibition at 40 µg/disc [4] [mm]	inhibition [5]	zone of inhibition at 40 µg/disc [6] [mm]	zone of inhibition at 40 µg/disc [7] [mm]	inhibition [8]	Activity [9]	zone of inhibition at 10 µg/disc [10] [mm]	zone of inhibition at 10 µg/disc [12] [mm]	zone of inhibition at 20 µg/disc [14] [mm]	zone of inhibition at 10 µg/disc [15] [mm]	zone of inhibition at 20 µg/disc [16] [mm]	zone of inhibition at 10 µg/disc [17] [mm]	zone of inhibition at 20 µg/disc [19] [mm]	zone of inhibition at 20 µg/disc [22] [mm]	zone of inhibition at 20 µg/disc [23] [mm]	zone of inhibition at 10 µg/disc [24] [mm]	further results
O=C1/C=C/CCc2ccc(O[C@@H]3O[C@H](CO)[C@@H](O)[C@H](O)[C@H]3O)c(c2)-c2cc(ccc2O[C@H]2OC[C@H](O)[C@H](O)[C@H]2O)CC1 (mixture of isomers)	4.67	10	Non-Toxic	0	12.6%	10	5	18.1%	Non-Toxic	–	–	–	–	–	–	–	–	–	–	–
O=C(O)CC(O)(CC(=O)O)C(=O)O [CITRIC ACID]	9.33	10.7	Non-Toxic	0	inactive	10.7	10	inactive	Non-Toxic	–	–	–	–	–	–	–	–	–	–	–
O=C(/C=C/c1ccc(O)c(O)c1)O[C@@H]1C[C@](O)(C(=O)O)C[C@@H](OC(=O)/C=C/c2ccc(O)c(O)c2)[C@H]1O	0	6.67	Non-Toxic	0	24.2%	8.33	0	25.5%	Non-Toxic	–	–	–	–	–	–	–	–	–	–	–
COC(=O)CC(O)(CC(=O)OC)C(=O)OC	6.67	11.3	Non-Toxic	0	inactive	11.3	0	inactive	Non-Toxic	–	–	–	–	–	–	–	–	–	–	–
COC(=O)CC(O)(CC(=O)O)C(=O)O (stereo unspecified)	0	10.7	Non-Toxic	0	inactive	10	5.67	inactive	Non-Toxic	–	–	–	–	–	–	–	–	–	–	–
C[C@@H]1O[C@@H](Oc2c(-c3cc(O)c(O)c(O)c3)oc3cc(O)cc(O)c3c2=O)[C@H](O)[C@H](O)[C@H]1O	5	6.33	Non-Toxic	0	44.4%	9.67	0	34.1%	Non-Toxic	–	–	–	–	–	–	–	–	–	–	–
O=C1CCc2ccc(O)c(c2)-c2cc(ccc2O)C[C@@H](O)[C@H](O)[C@H]1O (mixture of isomers)	10.7	5.67	Non-Toxic	10.7	32.2%	11.7	10.7	24.4%	Non-Toxic	5	9.33	9.67	4.67	5	0	4.67	5	0	5	MIC [11]: 4 µg; MIC [13]: 10 µg; MIC [18]: 4 µg; MIC [20]: 30 µg; MIC [21]: 10 µg
C[C@@H]1O[C@@H](Oc2c(-c3ccc(O)cc3)oc3cc(O)cc(O)c3c2=O)[C@H](O)[C@H](O)[C@H]1O [AFZELIN]	4	10.3	Non-Toxic	5	5.7%	10	0	20.1%	Non-Toxic	–	–	–	–	–	–	–	–	–	–	–
O=C1Cc2ccc(O)c(c2)-c2cc(ccc2O)C[C@@H](O)[C@@H](O)[C@@H](O)[C@H]1O (mixture of isomers)	10	10.7	Non-Toxic	11.3	33.3%	10.3	10.7	14.4%	Non-Toxic	5.67	4.67	10	5	9.67	6.33	8.67	9.67	10	5.67	MIC [11]: 5 µg; MIC [13]: 10 µg; MIC [18]: 5 µg; MIC [20]: 30 µg; MIC [21]: 10 µg
O=C1CCc2ccc(O[C@@H]3O[C@H](CO)[C@@H](O)[C@H](O)[C@H]3O)c(c2)-c2cc(ccc2O)C[C@@H](O)[C@H](O)[C@H]1O (mixture of isomers)	9	11.3	Non-Toxic	0	14.7%	0	5	23.3%	Non-Toxic	0	0	0	0	0	0	0	0	0	0	MIC [11]: 50 µg; MIC [13]: 50 µg; MIC [18]: 30 µg; MIC [20]: 30 µg; MIC [21]: 30 µg
COc1cc(/C=C/C(=O)CC(=O)/C=C/c2ccc(O)c(OC)c2)ccc1O	–	–	–	–	21.1%	–	–	22.9%	–	–	–	–	–	–	–	–	–	–	–	–
C[C@@H]1O[C@@H](Oc2c(-c3ccc(O)cc3)oc3cc(O)cc(O)c3c2=O)[C@H](O)[C@H](O)[C@H]1OC(=O)/C=C/c1ccc(O)cc1	9.67	10.7	Non-Toxic	9.67	31.8%	8.66	5.33	39.7%	Non-Toxic	5	3	4.33	0	3.33	5	0	5	6.67	2.33	–
